Experimental data as given in ChEMBL document CHEMBL4130631, “Identification of the Histidine Residue in Vitamin D Receptor That Covalently Binds to Electrophilic Ligands” (J Med Chem, 2018).
Activity calls are given as the source filed them. The calls are words filed in the database; no cut-off is given here.

Columns and labels:
[1] = target: T1, Vitamin D3 receptor (Homo sapiens) (UniProt P11473); test: Displacement of [3H]-1,25D3 from C-terminal GST-tagged human recombinant VDR LBD expressed in Escherichia coli BL21 (DE3) after 16 hrs by radioligand binding assay relative to 1,25D3
T1 sequence (whole entry): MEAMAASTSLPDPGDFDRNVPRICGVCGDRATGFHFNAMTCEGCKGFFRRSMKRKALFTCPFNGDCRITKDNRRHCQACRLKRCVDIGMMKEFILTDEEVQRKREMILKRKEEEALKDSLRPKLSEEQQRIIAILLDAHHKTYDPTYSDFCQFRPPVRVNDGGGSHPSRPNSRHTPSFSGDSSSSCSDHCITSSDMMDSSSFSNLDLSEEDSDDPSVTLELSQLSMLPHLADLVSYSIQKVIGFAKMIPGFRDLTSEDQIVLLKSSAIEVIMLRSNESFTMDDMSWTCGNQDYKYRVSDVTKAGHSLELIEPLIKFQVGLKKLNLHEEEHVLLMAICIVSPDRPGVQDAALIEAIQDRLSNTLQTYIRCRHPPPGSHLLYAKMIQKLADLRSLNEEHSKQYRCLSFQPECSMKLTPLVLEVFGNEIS
How it was run: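 Competitive binding against [3H]-1,25D3 using human VDR-LBD expressed as C-terminal GST fusion from pGEX-VDR in E. coli BL21; IC50 derived.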

[2] = target: T2, Vitamin D3 receptor (Rattus norvegicus) (UniProt P13053); test: Covalent binding affinity to rat VDR LBD (116 to 423 residues, 165-211 residues) assessed as covalently modified protein level at 5 equivalents by ESI-MS analysis; conditions: TDE = time-dependent effect
T2 sequence (whole entry): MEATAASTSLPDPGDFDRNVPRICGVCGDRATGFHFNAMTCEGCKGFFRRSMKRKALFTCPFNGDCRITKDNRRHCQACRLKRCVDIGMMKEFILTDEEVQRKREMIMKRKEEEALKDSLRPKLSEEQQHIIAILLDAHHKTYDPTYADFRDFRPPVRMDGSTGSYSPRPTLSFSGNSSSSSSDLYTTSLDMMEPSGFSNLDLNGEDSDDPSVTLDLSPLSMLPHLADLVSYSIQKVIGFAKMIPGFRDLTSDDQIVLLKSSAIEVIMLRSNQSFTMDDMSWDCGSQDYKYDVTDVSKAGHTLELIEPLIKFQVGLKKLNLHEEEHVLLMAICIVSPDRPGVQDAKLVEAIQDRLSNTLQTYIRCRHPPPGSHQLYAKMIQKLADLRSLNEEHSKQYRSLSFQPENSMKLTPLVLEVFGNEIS
How it was run: (§1)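 Rat VDR-LBD (residues 116−423, Δ165−211) concentrated in 50 mM ammonium acetate pH 6.5, 10 μM, incubated with 5 equiv ligand at room temperature. Samples sampled over time (up to 6 h, or 24 h), infused at 30 μL/min, analysed by positive-ion ESI-MS, m/z 100−4000. Spectra deconvoluted to unmodified versus ligand-adduct protein mass peaks.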

[3] = target: T1, Vitamin D3 receptor (Homo sapiens); test: Agonist activity at human full-length VDR expressed in HEK293 cells by osteopontin luciferase reporter gene assay; type: cell-based
How it was run: (§2)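 Dual luciferase reporter in Cos7 or HEK293 cells cotransfected with full-length human VDR plasmid (pCMX-hVDR), reporter carrying three copies of osteopontin VDRE (SPPx3-TK-Luc) and sea pansy luciferase control (pRL-CMV). Activity normalized to 1,25D3 set as 1: 10−8 M in Cos7, 10−9 M in HEK293.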

[4] = target: T2, Vitamin D3 receptor (Rattus norvegicus); test: Covalent binding affinity to rat VDR LBD (116 to 423 residues, 165-211 residues) assessed as time duration for complete covalent bond formation with protein at 5 equivalents by ESI-MS analysis; how it was run: as §1
[5] = target: T3, Vitamin D3 receptor (Homo sapiens, UniProt P11473); test: Displacement of [3H]-1,25D3 from C-terminal GST-tagged human recombinant VDR LBD expressed in Escherichia coli BL21 (DE3) after 16 hrs by radioligand binding assay
T3 sequence (P11473 whole entry): T1 sequence (whole entry)

[6] = target: T2, Vitamin D3 receptor (Rattus norvegicus); test: Irreversible covalent binding affinity to rat VDR LBD (116 to 423 residues, 165-211 residues) at 2 equivalents after 24 hrs followed by compound wash out and subsequent addition of 10 equivalents of 1,25D3 and measured after 24 hrs by ESI-MS analysis
How it was run: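 Rat VDR-LBD (Δ165−211) incubated with ligand for 24 h; covalent adduct confirmed by ESI-MS, then buffer exchanged to ligand-free buffer and 10 equiv 1,25D3 added. Positive-ion ESI-MS read for retained modified versus exchanged protein peaks.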

[7] = target: T2, Vitamin D3 receptor (Rattus norvegicus); test: Covalent binding affinity to rat VDR LBD (116 to 423 residues, 165-211 residues) at 5 equivalents by ESI-MS analysis; how it was run: as §1
[8] = target: T2, Vitamin D3 receptor (Rattus norvegicus); test: Covalent binding affinity to rat VDR LBD (116 to 423 residues, 165-211 residues) at 2 equivalents after 24 hrs by ESI-MS analysis
[9] = target: T1, Vitamin D3 receptor (Homo sapiens); test: Agonist activity at human full-length VDR expressed in African green monkey COS7 cells by osteopontin luciferase reporter gene assay; type: cell-based; how it was run: as §2
[10] = target: T2, Vitamin D3 receptor (Rattus norvegicus); test: Covalent binding affinity to rat VDR LBD (116 to 423 residues, 165-211 residues) at 5 equivalents after 30 hrs by ESI-MS analysis

| SMILES | Ratio IC50 [1] | Activity [2] | Activity [3] | TIME [4] | IC50 [5] | Activity [6] | Activity [7] | Activity [8] | Activity [9] | Activity [10] |
| --- | --- | --- | --- | --- | --- | --- | --- | --- | --- | --- |
| C=C1[C@H](O)CC(=C/C=C2\CCC[C@]3(C)[C@@H]([C@H](C)CCC(=O)/C=C/C)CC[C@@H]23)C[C@H]1O | 0.034 | Tde | Active | 3 h | 1.8 nM | Active | Active | Active | Active | – |
| C=CC(=O)CC[C@@H](C)[C@H]1CC[C@H]2/C(=C/C=C3C[C@@H](O)C(=C)[C@H](O)C3)CCC[C@]12C | 0.055 | Tde | Active | 1.5 h | 1.1 nM | Active | Active | Active | Active | – |
| C=C1[C@H](O)CC(=C/C=C2\CCC[C@]3(C)[C@@H]([C@H](C)C(=O)/C=C/C=C/C)CC[C@@H]23)C[C@H]1O | 0.022 | – | Active | – | 2.3 nM | – | – | – | Active | Active |
